Columns and labels:
A549 = test: Cytotoxicity against human A549 cells by sulforhodamine B dye-staining method; type: functional, cell-based
Outline: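 Human lung cancer A549 cells were stained with sulforhodamine B dye, and the IC50 was reported as the cytotoxicity value.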

P388 = test: Cytotoxicity against mouse P388 cells by microculture tetrazolium-formazan method; type: functional, cell-based
Outline: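 Murine P388 leukemia cells were assayed by the microculture tetrazolium–formazan method, and the IC50 was reported as the cytotoxicity value.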

| Compound | IC50 (A549) [µmol] | IC50 (P388) [µmol] |
| --- | --- | --- |
| CN(C)CCN1C(=O)c2cccc3cccc1c23 | 300 | 79.4 |
| CN(C)CCCN1C(=O)c2cccc3cccc1c23 | 22.9 | 7.76 |
| CN(C)CCNCCN1C(=O)c2cccc3cccc1c23 | 0.489 | 1.69 |
| O=C1c2ccc([N+](=O)[O-])c3cccc(c23)N1CCCl | 52.5 | 17.8 |
| O=C1c2cccc3cccc(c23)N1CCNCCN1C(=O)c2cccc3cccc1c23 | 29.5 | 13.8 |

Source: ChEMBL document CHEMBL1146316, “Novel antitumor agent family of 1H-benzo[c,d]indol-2-one with flexible basic side chains: synthesis and biological evaluation” (Bioorg Med Chem, 2007)
